A selection: hits, their analogues and other compounds. The true share with any hit is near 3.5%.
HIV Env fusion: inhibitors of HIV-1 Env-driven cell-cell fusion, primary screen, HeLa-JRFL effector, CEM21 target cells, luciferase. inhibition, % at 12.3 µM. hit rate 1.1% among 360,000;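 active means mean replicate inhibition score of at least 50 and every replicate individually at or above 50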
DENV2 CPE rescue: inhibitors of DENV2 cytopathic effect, primary screen, cell-based, plate reader, single concentration | DENV2-infected cells, cytopathic effect rescue | CPE inhibition, % at 9.99 µM | hit rate 1.7% among 350,000 | AID 651640, 2012; in the data active means CPE inhibition above about 20%, passing the limit was not always enough; tested in BHK-21 cells
PGC1a acetyl inh: inhibitors of PGC1a acetylation signal, primary screen, cell-based, U2OS, AlphaScreen, inhibitor mode. AlphaScreen anti-acetyl-lysine; with virally co-expressed GCN5 acetyltransferase. inhibition, % at 15.6 µM. hit rate 0.17% among 350,000;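 active means every replicate shows inhibition of at least 40%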
Ecoli rRNA inh: reduced GFP signal of wild-type E. coli, primary screen, bacterial rRNA inhibitor project, GFP/RFP fluorescence, OD600, single point; E. coli WT GFP vs humanized-ribosome RFP mutants, 24 h; stronger effect = lower value; DMSO median 0, no signal -100; GFP signal change (wild-type ribosome), % (concentration not given with the values); hit rate 1.6% among 350,000; AID 720706, 2013;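 active means significant combined selectivity score with lowered wild-type GFP, culture density cut under 30%, mutant RFP and density less affected; inactive means any of these conditions unmet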
FN deposition inh: inhibitors of fibronectin matrix deposition, primary screen, AH1F cells, Alexa488-fibronectin fluorescence, plate reader. AH1F fibroblasts, overnight. AID 743247, 2014. inhibition, % at 12.6 µM. hit rate 0.086% among 350,000;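 active means mean inhibition across replicates of 30% or more, regardless of how many single replicates reach that level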
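Schedule: 1 h cell adhesion before compound, then overnight fibronectin incubation; test system: AH1F fibroblast monolayer depositing Alexa488-labelled fibronectin into matrix; quantity: 10000 AH1F cells per well; probe or stimulus: fluorescent fibronectin at 24 nM final; signal: fluorescence, ex 485 nm, em 525 nm; evaluation: percent inhibition as loss of matrix-bound fibronectin fluorescence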
PglD DTNB: C. jejuni PglD acetyltransferase inhibitors, primary screen, biochemical, DTNB colorimetric, single point; UDP-N-acetylbacillosamine N-acetyltransferase PglD (Campylobacter jejuni); purified PglD enzyme, DTNB colorimetric CoA detection; inhibition, % at 12.5 µM; hit rate 0.098% among 360,000; in the data active means inhibition above about 16%, passing the limit was not always enough
Hits are given with their value; [ ] = dose if it differs, or a comment.

O=C1NC(=S)SC1=Cc1ccc(Cl)cc1 was read as HIV Env fusion inactive, DENV2 CPE rescue 22, PGC1a acetyl inh inactive, FN deposition inh inactive and PglD DTNB inactive.
For C[C@@H]1CN([C@H](C)CO)C(=O)c2cc(-c3ccc(F)cc3)cnc2O[C@@H]1CN(C)C(=O)CN(C)C the results were HIV Env fusion inactive, DENV2 CPE rescue inactive, PGC1a acetyl inh inactive, Ecoli rRNA inh inactive, FN deposition inh inactive and PglD DTNB inactive.
Screening Cc1ccc(-c2cnc3c(c2)C(=O)N([C@H](C)CO)C[C@H](C)[C@@H](CN(C)C(=O)Cc2ccncc2)O3)cc1 returned HIV Env fusion inactive, DENV2 CPE rescue 27, PGC1a acetyl inh inactive, Ecoli rRNA inh inactive and PglD DTNB inactive.
For O=C(C[C@@H]1CC[C@@H]2[C@H](COC[C@@H](O)CN2Cc2cccc(C(F)(F)F)c2)O1)NCc1ccc(Cl)cc1 the results were HIV Env fusion inactive, DENV2 CPE rescue inactive, PGC1a acetyl inh inactive, Ecoli rRNA inh inactive, FN deposition inh inactive and PglD DTNB inactive.
`CCOC(=O)Cc1csc(NC(=O)c2ccc(NC(C)=O)cc2)n1` gave PglD DTNB inactive.
CC(=O)Nc1ccc2c(c1)C(=O)N(C)[C@H]1CC[C@@H](CC(=O)NCCCN3CCOCC3)O[C@@H]1CO2 was read as HIV Env fusion inactive, DENV2 CPE rescue inactive, PGC1a acetyl inh inactive, Ecoli rRNA inh inactive, FN deposition inh inactive and PglD DTNB inactive.
Screening CNC[C@H]1OCc2ccccc2-c2ccccc2C(=O)N([C@H](C)CO)C[C@@H]1C returned HIV Env fusion inactive, DENV2 CPE rescue inactive, PGC1a acetyl inh inactive, Ecoli rRNA inh inactive, FN deposition inh inactive and PglD DTNB inactive.
N#C[C@H]1N[C@H](CO)[C@@H]1c1ccc(C#CC2CCCC2)cc1 was read as HIV Env fusion inactive, DENV2 CPE rescue inactive, PGC1a acetyl inh inactive, Ecoli rRNA inh inactive, FN deposition inh inactive and PglD DTNB inactive.
Screening CC(=O)c1ccc(OCc2cc(C(=O)NCCN3CCCC(O)C3)no2)cc1 (stereo not given) returned HIV Env fusion inactive, DENV2 CPE rescue inactive, Ecoli rRNA inh inactive, FN deposition inh inactive and PglD DTNB inactive.
For O=S(=O)(NCC[C@@H]1CC[C@@H](NS(=O)(=O)c2ccccc2Cl)[C@H](CO)O1)c1ccc(Cl)cc1 the results were HIV Env fusion 57[16.7 µM], DENV2 CPE rescue inconclusive, PGC1a acetyl inh inactive, Ecoli rRNA inh inactive and PglD DTNB inactive.
`C[C@H](CO)N1C[C@H](C)[C@H](CN(C)S(=O)(=O)c2ccccc2F)Oc2ncc(/C=C/c3ccccc3)cc2C1=O` gave HIV Env fusion 70.8[16.7 µM], DENV2 CPE rescue inactive, PGC1a acetyl inh inactive, Ecoli rRNA inh inactive, FN deposition inh inactive and PglD DTNB inactive.
`CN(Cc1ccc(F)cc1)C(=O)c1cccc(S(=O)(=O)N2CCN(c3ccc(F)cc3)CC2)c1` gave HIV Env fusion 56.7, DENV2 CPE rescue inactive, Ecoli rRNA inh inactive, FN deposition inh inactive and PglD DTNB inactive.
For CC1=C(C(=O)OC2CCCCCCC2)C(c2ccc(O)cc2)NC(=O)N1 (stereo not given) the results were DENV2 CPE rescue inactive, PGC1a acetyl inh inactive, Ecoli rRNA inh -43 and PglD DTNB inactive.
`C[C@H](O)[C@@H]1C(=O)N2CCc3ccc(-c4ccccc4)cc3[C@@H]2C[C@@H]1N(C)C(=O)NC1CCCCC1` gave HIV Env fusion inactive, DENV2 CPE rescue inactive, PGC1a acetyl inh inactive, Ecoli rRNA inh inactive, FN deposition inh inactive and PglD DTNB inactive.
`O=C(C[C@@H]1CC[C@H]2[C@@H](COC[C@H](O)CN2Cc2cccc(C(F)(F)F)c2)O1)NCc1ccc(Cl)cc1` gave HIV Env fusion 68[16.7 µM], DENV2 CPE rescue inactive, PGC1a acetyl inh inactive, Ecoli rRNA inh inactive, FN deposition inh inactive and PglD DTNB inactive.
`Cc1cccc(C)c1NC(=O)C(c1ccc(C#N)cc1)n1c(=O)c(-c2cc3ccccc3[nH]2)nc2ccccc21` (stereo not given) gave HIV Env fusion 75, DENV2 CPE rescue inactive, Ecoli rRNA inh inactive and FN deposition inh inactive.
For COCC1COS(=O)(=O)NC1(C)C (stereo not given) the results were HIV Env fusion inactive, DENV2 CPE rescue 20.3, PGC1a acetyl inh inactive, Ecoli rRNA inh inactive, FN deposition inh inactive and PglD DTNB inactive.
`CN(C[C@H](c1ccccc1)N(C[C@H](Cc1ccccc1)N(CCc1ccccc1)N=O)N=O)N=O` gave HIV Env fusion inactive, DENV2 CPE rescue inactive, Ecoli rRNA inh inactive, FN deposition inh inactive and PglD DTNB inactive.
`C[C@@H]1CN([C@@H](C)CO)S(=O)(=O)c2ccc(-c3cccc(C#N)c3)cc2O[C@@H]1CN(C)C` gave HIV Env fusion inactive, DENV2 CPE rescue inactive, PGC1a acetyl inh inactive, Ecoli rRNA inh inactive, FN deposition inh inactive and PglD DTNB inactive.
`CC1(C(=O)NS(=O)(=O)c2ccccc2Cl)CCN1C(=O)C1(c2ccc(Cl)cc2)CCC1` (stereo not given) gave HIV Env fusion inactive, DENV2 CPE rescue inactive, PGC1a acetyl inh inactive, Ecoli rRNA inh -17, FN deposition inh inactive and PglD DTNB inactive.
CCCNC(=O)N1[C@@H]2c3ccc(-c4ccc(F)cc4)c(=O)n3C[C@@H]2[C@@H](CO)[C@@H]1C(=O)N1CCCCC1 was read as HIV Env fusion inactive, DENV2 CPE rescue inactive, Ecoli rRNA inh inactive and PglD DTNB inactive.
`CCCCCCCCSC1=CC(=O)C(OC)=C(OC)C1=O` gave HIV Env fusion inactive, DENV2 CPE rescue 71, PGC1a acetyl inh inactive, Ecoli rRNA inh inactive, FN deposition inh inactive and PglD DTNB inactive.
Screening c1ccc(-c2csc(-c3cccnc3)n2)cc1 returned HIV Env fusion inactive, DENV2 CPE rescue inactive, PGC1a acetyl inh inactive, Ecoli rRNA inh inactive and FN deposition inh inactive.
For CCNC(=O)[C@H]1[C@H](CO)[C@H]2Cn3c(ccc(-c4ccccc4)c3=O)[C@H]2N1C(=O)C1CCC1 the results were DENV2 CPE rescue inactive, Ecoli rRNA inh inactive, FN deposition inh inactive and PglD DTNB inactive.
`COc1ccc(S(=O)(=O)N(C)C[C@H]2Oc3ccc(NC(=O)Nc4c(C)noc4C)cc3C(=O)N([C@@H](C)CO)C[C@H]2C)cc1` gave DENV2 CPE rescue inactive, PGC1a acetyl inh inactive, Ecoli rRNA inh inactive and PglD DTNB inactive.
Screening CC(C)c1ccc(/C=C2\SC(N3CCOCC3)=NC2=O)cc1 returned HIV Env fusion inactive, DENV2 CPE rescue inactive, Ecoli rRNA inh inactive, FN deposition inh inactive and PglD DTNB inactive.
`CC(=O)NC(c1cccs1)c1cc([N+](=O)[O-])c2cccnc2c1O` (stereo not given) gave HIV Env fusion inactive, DENV2 CPE rescue 87, Ecoli rRNA inh inactive and FN deposition inh inactive.

High-throughput results as filed in PubChem BioAssay.
